Tests used:
Format in all cases: functional
SR = assay: Antitumor activity against human SR cells after 48 hrs by SRB assay
Method in brief: (§1)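 NCI-60 human tumour cell panel run under the National Cancer Institute Drug Evaluation Branch protocol. Compounds passing a single-dose prescreen were retested on all lines at five 10-fold dilutions. Growth was expressed as percent growth of treated cells. Response parameters were GI50 (molar concentration giving 50% growth inhibition), TGI (total growth inhibition) and LC50 (median lethal concentration).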

UACC-62 = assay: Antitumor activity against human UACC62 cells after 48 hrs by SRB assay; details: UACC-62, 48 h
Method in brief: (§2)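 NCI-60 human cancer cell line panel run under the NCI Drug Evaluation Branch protocol. Compounds were first screened at a single dose. Those meeting preset inhibition thresholds were retested at five 10-fold dilutions. Output was percent growth of treated cells, given as % growth inhibition. GI50, TGI and LC50 values were derived from the five-dose data.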

OVCAR-8 = assay: Antitumor activity against human OVCAR8 cells after 48 hrs by SRB assay; details: OVCAR-8, 48 h; method in brief: as §1
LOX IMVI = assay: Antitumor activity against human LOXIMVI cells after 48 hrs by SRB assay; details: for CC50: read-out: LC50 (the source's name); method in brief: as §1
A549 = assay: Antitumor activity against human A549 cells after 48 hrs by SRB assay; details: A549, 48 h; for CC50: read-out: LC50 (the source's name); method in brief: as §1
MDA-MB-435 = assay: Antitumor activity against human MDA-MB-435 cells after 48 hrs by SRB assay; details: MDA-MB-435, 48 h; method in brief: as §1
CCRF-CEM = assay: Antitumor activity against human CCRF-CEM cells after 48 hrs by SRB assay; method in brief: as §1
EKVX = assay: Antitumor activity against human EKVX cells after 48 hrs by SRB assay; details: for CC50: read-out: LC50 (the source's name); method in brief: as §1
SNB-19 = assay: Antitumor activity against human SNB19 cells after 48 hrs by SRB assay; details: SNB-19, 48 h; method in brief: as §1
KM12 = assay: Antitumor activity against human KM12 cells after 48 hrs by SRB assay; details: KM12, 48 h; for CC50: read-out: LC50 (the source's name); method in brief: as §1
CAKI-1 = assay: Antitumor activity against human Caki1 cells after 48 hrs by SRB assay; details: CAKI-1, 48 h; for CC50: read-out: LC50 (the source's name); method in brief: as §1
SW-620 = assay: Antitumor activity against human SW620 cells after 48 hrs by SRB assay; details: SW-620, 48 h; for CC50: read-out: LC50 (the source's name); method in brief: as §2
HT-29 = assay: Antitumor activity against human HT-29 cells after 48 hrs by SRB assay; details: HT-29, 48 h; for CC50: read-out: LC50 (the source's name); method in brief: as §1
K562 = assay: Antitumor activity against human K562 cells after 48 hrs by SRB assay; details: K562, 48 h; method in brief: as §1
HCT-15 = assay: Antitumor activity against human HCT15 cells after 48 hrs by SRB assay; details: HCT-15, 48 h; for CC50: read-out: LC50 (the source's name); method in brief: as §1
RPMI-8226 = assay: Antitumor activity against human RPMI8226 cells after 48 hrs by SRB assay; details: RPMI-8226, 48 h; for CC50: read-out: LC50 (the source's name); method in brief: as §1
TK-10 = assay: Antitumor activity against human TK10 cells after 48 hrs by SRB assay; details: TK-10, 48 h; for CC50: read-out: LC50 (the source's name); method in brief: as §2
NCI-H322M = assay: Antitumor activity against human NCI-H322M cells after 48 hrs by SRB assay; details: for CC50: read-out: LC50 (the source's name); method in brief: as §1
NCI-H226 = assay: Antitumor activity against human NCI-H226 cells after 48 hrs by SRB assay; details: NCI-H226, 48 h; for CC50: read-out: LC50 (the source's name); method in brief: as §1
SK-MEL-2 = assay: Antitumor activity against human SK-MEL-2 cells after 48 hrs by SRB assay; details: SK-MEL-2, 48 h; method in brief: as §1
UACC-257 = assay: Antitumor activity against human UACC257 cells after 48 hrs by SRB assay; details: UACC-257, 48 h; method in brief: as §2
HOP-62 = assay: Antitumor activity against human HOP62 cells after 48 hrs by SRB assay; details: HOP-62, 48 h; for CC50: read-out: LC50 (the source's name); method in brief: as §1
HCC 2998 = assay: Antitumor activity against human HCC2998 cells after 48 hrs by SRB assay; details: HCC 2998, 48 h; for CC50: read-out: LC50 (the source's name); method in brief: as §1
Malme-3M = assay: Antitumor activity against human MALME-3M cells after 48 hrs by SRB assay; method in brief: as §1
PC-3 = assay: Antitumor activity against human PC3 cells after 48 hrs by SRB assay; details: PC-3, 48 h; method in brief: as §1

## Cc1cc2nc(-c3c(N)ncc(C#N)c3-c3ccc(Cl)cc3)[nH]c2cc1C
SR
  GI50: 28.7 µM
  LC50 (median lethal concentration): > 100 µM
  TGI: > 100 µM
UACC-62
  GI50: 11 µM
  LC50: > 100 µM
  TGI: 53.2 µM
OVCAR-8
  GI50: 4.53 µM
  LC50 (median lethal concentration): > 100 µM
  TGI: 29.6 µM
LOX IMVI
  GI50: 5.83 µM
  TGI: 26 µM
  CC50: 80.7 µM
A549
  GI50: 4.17 µM
  TGI: 24.9 µM
  CC50: > 100 µM
MDA-MB-435
  GI50: 2620 nM
  LC50 (median lethal concentration): > 100 µM
  TGI: > 100 µM
CCRF-CEM
  GI50: 24.6 µM
  LC50: > 100 µM
  TGI: > 100 µM
EKVX
  GI50: 14.4 µM
  TGI: 76.7 µM
  CC50: > 100 µM
SNB-19
  GI50: 19.5 µM
  LC50 (median lethal concentration): > 100 µM
  TGI: 75.6 µM
KM12
  GI50: 14.8 µM
  TGI: > 100 µM
  CC50: > 100 µM
CAKI-1
  GI50: 12.1 µM
  TGI: > 100 µM
  CC50: > 100 µM
SW-620
  GI50: 32.4 µM
  TGI: > 100 µM
  CC50: > 100 µM
HT-29
  GI50: 6.06 µM
  TGI: > 100 µM
  CC50: > 100 µM
K562
  GI50: 31.5 µM
  LC50: > 100 µM
  TGI: > 100 µM
HCT-15
  GI50: 30.6 µM
  TGI: > 100 µM
  CC50: > 100 µM
RPMI-8226
  GI50: 5.55 µM
  TGI: > 100 µM
  CC50: > 100 µM
TK-10
  GI50: 4.67 µM
  TGI: 21.3 µM
  CC50: 69.5 µM
NCI-H322M
  GI50: 27.7 µM
  TGI: > 100 µM
  CC50: > 100 µM
NCI-H226
  GI50: 15 µM
  TGI: 46.3 µM
  CC50: 100 µM
SK-MEL-2
  GI50: 20.4 µM
  LC50 (median lethal concentration): > 100 µM
  TGI: > 100 µM
UACC-257
  GI50: 11.4 µM
  LC50: > 100 µM
  TGI: 82.6 µM
HOP-62
  GI50: 6.36 µM
  TGI: 21.7 µM
  CC50: 55.9 µM
HCC 2998
  GI50: 20.9 µM
  TGI: > 100 µM
  CC50: > 100 µM
Malme-3M
  GI50: 14.5 µM
  LC50: > 100 µM
  TGI: 78.8 µM

## COc1ccc(-c2c(C#N)cnc(N)c2-c2nc3cc(C)c(C)cc3[nH]2)cc1
SR
  GI50: 5.64 µM
  LC50 (median lethal concentration): > 100 µM
  TGI: > 100 µM
UACC-62
  GI50: 72.2 µM
  LC50: > 100 µM
  TGI: > 100 µM
OVCAR-8
  GI50: 5.2 µM
  LC50 (median lethal concentration): > 100 µM
  TGI: 26.8 µM
LOX IMVI
  GI50: 5.74 µM
  TGI: > 100 µM
  CC50: > 100 µM
A549
  GI50: 6.54 µM
  TGI: 72.5 µM
  CC50: > 100 µM
MDA-MB-435
  GI50: 1950 nM
  LC50 (median lethal concentration): 100 µM
  TGI: 5.39 µM
CCRF-CEM
  GI50: 25.6 µM
  LC50: > 100 µM
  TGI: > 100 µM
EKVX
  GI50: 15.8 µM
  TGI: > 100 µM
  CC50: > 100 µM
SNB-19
  GI50: 7.06 µM
  LC50 (median lethal concentration): > 100 µM
  TGI: 57.1 µM
KM12
  GI50: 3.47 µM
  TGI: > 100 µM
  CC50: > 100 µM
CAKI-1
  GI50: 14.6 µM
  TGI: > 100 µM
  CC50: > 100 µM
PC-3
  GI50: 8.86 µM
SW-620
  GI50: 6.76 µM
  TGI: > 100 µM
  CC50: > 100 µM
HT-29
  GI50: 4.79 µM
  TGI: > 100 µM
  CC50: > 100 µM
K562
  GI50: 6.03 µM
  LC50: > 100 µM
  TGI: > 100 µM
HCT-15
  GI50: 5.81 µM
  TGI: > 100 µM
  CC50: > 100 µM
RPMI-8226
  GI50: 32.5 µM
  TGI: > 100 µM
  CC50: > 100 µM
TK-10
  GI50: 5.94 µM
  TGI: 26.4 µM
  CC50: 99.6 µM
NCI-H322M
  GI50: 15.5 µM
  TGI: > 100 µM
  CC50: > 100 µM
NCI-H226
  GI50: 16.4 µM
  TGI: > 100 µM
  CC50: > 100 µM
SK-MEL-2
  GI50: 10.8 µM
  LC50 (median lethal concentration): > 100 µM
  TGI: 98 µM
UACC-257
  GI50: 52 µM
  LC50: > 100 µM
  TGI: > 100 µM
HOP-62
  GI50: 3.65 µM
  TGI: 14.4 µM
  CC50: 45.2 µM
HCC 2998
  GI50: 11 µM
  TGI: > 100 µM
  CC50: > 100 µM
Malme-3M
  GI50: 6 µM
  LC50: > 100 µM
  TGI: 48.3 µM

Source: ChEMBL document CHEMBL1821649, “Synthesis, characterization of some benzazoles bearing pyridine moiety: search for novel anticancer agents” (2011)
